Laboratory results: ChEMBL document CHEMBL3244135, “11,12-Secoprostaglandins. 1. Acylhydroxyalkanoic acids and related compounds” (J Med Chem, 1977)
Active and inactive are the calls of the source. No cut-off for these calls is given here.

How the values were obtained:
Mus musculus [1] = species: Mus musculus; assay: Binding affinity to prostanoid receptor in [8-14C]-adenine-treated CD-1 mouse ovary assessed as increase in c-AMP production at 10 ug/mL after 30 mins by paper chromatographic analysis in presence of phosphodiesterase inhibitor theophylline; type: tissue-based; conditions: Female gonad
Outline: (§1)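 Virgin CD-1 female mice over 70 days old; three ovaries (15-25 mg), denuded of fat, preincubated 1 h at 37 °C in 2 ml aerated Krebs–Ringer phosphate pH 7.2 with 1 μCi adenine-8-14C. Theophylline (0.2 ml of 0.05 M stock) and compound in Me2SO then added, 30 min at 37 °C. Stopped with trichloroacetic acid; cAMP-14C isolated, paper chromatography; expressed as fold over untreated ovaries.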

Mus musculus [2] = species: Mus musculus; assay: Binding affinity to prostanoid receptor in [8-14C]-adenine-treated CD-1 mouse ovary assessed as increase in c-AMP production at 25 ug/mL after 30 mins by paper chromatographic analysis in presence of phosphodiesterase inhibitor theophylline; type: tissue-based; conditions: Female gonad; outline: as §1
Mus musculus [3] = species: Mus musculus; assay: Binding affinity to prostanoid receptor in [8-14C]-adenine-treated CD-1 mouse ovary assessed as increase in c-AMP production at 100 ug/mL after 30 mins by paper chromatographic analysis in presence of phosphodiesterase inhibitor theophylline; type: tissue-based; conditions: Female gonad; outline: as §1
Rattus norvegicus = species: Rattus norvegicus; assay: Binding affinity to prostanoid receptor in Holtzman rat lipocytes assessed as compound equivalent to 1 ng cold PGE1 in displacing [3H]-PGE1 from receptor after 30 mins; type: cell-based; conditions: in the assay text read “after 60 mins” for “after 30 mins”
Outline: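 Test compound at appropriate concentrations incubated with 0.4 ng [3H]-PGE1 and 125 μg rat lipocyte binding preparation for 60 min at 37 °C. Bound [3H]-PGE1 then measured.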

[4] = target: T1, 15-hydroxyprostaglandin dehydrogenase [NAD(+)] (Homo sapiens, UniProt P15428); assay: Stability of the compound assessed as prostaglandin 15-hydroxydehydrogenase (unknown origin)-mediated metabolite formation; type: ADME
T1 sequence (P15428 whole entry): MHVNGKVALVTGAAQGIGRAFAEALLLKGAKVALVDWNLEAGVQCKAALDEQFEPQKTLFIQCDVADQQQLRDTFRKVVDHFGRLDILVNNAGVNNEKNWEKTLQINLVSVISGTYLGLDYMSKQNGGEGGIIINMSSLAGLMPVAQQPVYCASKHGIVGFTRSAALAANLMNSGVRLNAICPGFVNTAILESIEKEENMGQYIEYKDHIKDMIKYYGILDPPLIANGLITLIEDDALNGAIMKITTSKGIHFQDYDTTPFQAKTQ

Mus musculus [5] = species: Mus musculus; assay: Binding affinity to prostanoid receptor in [8-14C]-adenine-treated CD-1 mouse ovary assessed as increase in c-AMP production at 0.01 ug/mL after 30 mins by paper chromatographic analysis in presence of phosphodiesterase inhibitor theophylline; type: tissue-based; conditions: Female gonad; outline: as §1
Mus musculus [6] = species: Mus musculus; assay: Binding affinity to prostanoid receptor in [8-14C]-adenine-treated CD-1 mouse ovary assessed as increase in c-AMP production at 0.05 ug/mL after 30 mins by paper chromatographic analysis in presence of phosphodiesterase inhibitor theophylline; type: tissue-based; conditions: Female gonad; outline: as §1
Mus musculus [7] = species: Mus musculus; assay: Binding affinity to prostanoid receptor in [8-14C]-adenine-treated CD-1 mouse ovary assessed as increase in c-AMP production at 0.1 ug/mL after 30 mins by paper chromatographic analysis in presence of phosphodiesterase inhibitor theophylline; type: tissue-based; conditions: Female gonad; outline: as §1
Mus musculus [8] = species: Mus musculus; assay: Binding affinity to prostanoid receptor in [8-14C]-adenine-treated CD-1 mouse ovary assessed as increase in c-AMP production at 1 ug/mL after 30 mins by paper chromatographic analysis in presence of phosphodiesterase inhibitor theophylline; type: tissue-based; conditions: Female gonad; outline: as §1
Canis familiaris [9] = assay: Renal vasodilatory activity in dog assessed as increase in renal blood flow administered through infusion into renal artery; type: functional, organism-based; conditions: Canis lupus familiaris; Kidney
Cavia porcellus [10] = assay: Inhibition of collagen-induced platelet aggregation in po dosed guinea pig; type: functional
Outline: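 Test compound given orally to guinea pigs. Collagen-induced platelet aggregation then measured. Potency expressed as ED50 in mg/kg.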

Cavia porcellus [11] = assay: Inhibition of collagen-induced platelet aggregation in ip dosed guinea pig; type: functional
Mus musculus [12] = species: Mus musculus; assay: Binding affinity to prostanoid receptor in [8-14C]-adenine-treated CD-1 mouse ovary assessed as increase in c-AMP production at 50 ug/mL after 30 mins by paper chromatographic analysis in presence of phosphodiesterase inhibitor theophylline; type: tissue-based; conditions: Female gonad; outline: as §1
Mus musculus [13] = species: Mus musculus; assay: Binding affinity to prostanoid receptor in [8-14C]-adenine-treated CD-1 mouse ovary assessed as increase in c-AMP production at 200 ug/mL after 30 mins by paper chromatographic analysis in presence of phosphodiesterase inhibitor theophylline; type: tissue-based; conditions: Female gonad; outline: as §1
Canis familiaris [14] = assay: Renal vasodilatory activity in dog assessed as increase in renal blood flow at 0.5 mg/kg/min, iv administered as infusion relative to control; type: functional, Canis lupus familiaris, Kidney
Outline: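 Anesthetized dogs given intravenous infusion of 0.5 mg/kg/min. Renal blood flow measured electromagnetically in a single kidney. Read-out is the maximum increase above the control flow value.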

## CCCC(O)CCCCCC(CCCCCCC(=O)O)C(C)=O (centres undefined)
Mus musculus [1]
  fold change (FC): 4
Mus musculus [2]
  fold change (FC): 4
Mus musculus [3]
  fold change (FC): 8
Rattus norvegicus
  Activity: 65 µgequiv
[4]
  Stability: Stable

## CCCCC[C@H](O)/C=C/[C@H]1[C@H](O)CC(=O)[C@@H]1CCCCCCC(=O)O [ALPROSTADIL]
Mus musculus [5]
  fold change (FC): 8
Mus musculus [6]
  fold change (FC): 29
Mus musculus [7]
  fold change (FC): 25
Mus musculus [8]
  fold change (FC): 54
Canis familiaris [9]
  Activity: Active
Cavia porcellus [10]
  inhibition: inactive
Cavia porcellus [11]
  ED50: 0.02 mg/kg

## CCCCCC(O)CCCC(CCCCCCC(=O)O)C(=O)CC (centres undefined)
Mus musculus [1]
  fold change (FC): 6
Mus musculus [2]
  fold change (FC): 17
Mus musculus [3]
  fold change (FC): 26
Rattus norvegicus
  Activity: 2.4 µgequiv
[4]
  Stability: Stable

## CC(=O)C(CCCCCCC(=O)O)CCCC(O)CCc1ccccc1 (centres undefined)
Mus musculus [1]
  fold change (FC): 1
Mus musculus [2]
  fold change (FC): 1
Mus musculus [3]
  fold change (FC): 2
[4]
  Stability: Stable

## CCCCCC(O)C#CCC(CCCCCCC(=O)O)C(C)=O (centres undefined)
Mus musculus [1]
  fold change (FC): 2
Mus musculus [2]
  fold change (FC): 4
Mus musculus [3]
  fold change (FC): 7
[4]
  Stability: Stable

## CCCCCC(O)CCCC(CO)CCCCCCC(=O)O (centres undefined)
Mus musculus [1]
  fold change (FC): 8
Mus musculus [2]
  fold change (FC): 9
Mus musculus [3]
  fold change (FC): 18
Rattus norvegicus
  Activity: 4.6 µgequiv
[4]
  Stability: Stable

## CCCCCC(O)CCCC(CCCCCCC(=O)O)C(C)=O (mixture of isomers) [listing 1 of 2 here]
Mus musculus [1]
  fold change (FC): 11
Mus musculus [2]
  fold change (FC): 14
Mus musculus [3]
  fold change (FC): 23
Rattus norvegicus
  Activity: 1.7 µgequiv
Mus musculus [8]
  fold change (FC): 2
Mus musculus [12]
  fold change (FC): 16
Mus musculus [13]
  fold change (FC): 16

## CCCCC(O)CCCCC(CCCCCCC(=O)O)C(C)=O (centres undefined)
Mus musculus [1]
  fold change (FC): 9
Mus musculus [2]
  fold change (FC): 9
Mus musculus [3]
  fold change (FC): 20
Rattus norvegicus
  Activity: 2.1 µgequiv
[4]
  Stability: Stable

## CCCCCC(O)CCCC(CCCCCCC(=O)O)C(C)=O (racemic)
Mus musculus [1]
  fold change (FC): 7
Mus musculus [2]
  fold change (FC): 19
Mus musculus [3]
  fold change (FC): 23

## CCCCCC[C@@H](O)C/C=C/CCCCCCCC(=O)O
Mus musculus [3]
  fold change (FC): 2
Mus musculus [12]
  fold change (FC): 2
Mus musculus [13]
  fold change (FC): 1

## CCCCCCCC(O)CCCC(CCCCCCC(=O)O)C(C)=O (centres undefined)
Mus musculus [1]
  fold change (FC): 19
Mus musculus [2]
  fold change (FC): 37
Mus musculus [3]
  fold change (FC): 39
Rattus norvegicus
  Activity: 6.6 µgequiv
[4]
  Stability: Stable

## CC(=O)C(CCCCO)CCCCCCC(=O)O (centres undefined)
Mus musculus [2]
  fold change (FC): 1
Mus musculus [3]
  fold change (FC): 1
Rattus norvegicus
  Activity: 450 µgequiv
[4]
  Stability: Stable

## CCCCC[C@@H](O)C#CCC(CCCCCCC(=O)O)C(C)=O (some centres undefined)
Mus musculus [1]
  fold change (FC): 2
Mus musculus [2]
  fold change (FC): 3
Mus musculus [3]
  fold change (FC): 3
[4]
  Stability: Stable

## CCCCC[C@@H](O)CCCC(CCCCCCC(=O)O)C(C)=O (some centres undefined)
Mus musculus [1]
  fold change (FC): 5
Mus musculus [2]
  fold change (FC): 12
Mus musculus [3]
  fold change (FC): 19
Rattus norvegicus
  Activity: 2.1 µgequiv
[4]
  Stability: Stable

## CCCCC[C@H](O)/C=C/[C@H]1[C@H](O)CC(=O)[C@@H]1C/C=C\CCCC(=O)O
Mus musculus [1]
  fold change (FC): 80
Rattus norvegicus
  Activity: 1.4 ngequiv
Mus musculus [5]
  fold change (FC): 14
Mus musculus [6]
  fold change (FC): 35
Mus musculus [7]
  fold change (FC): 57
Mus musculus [8]
  fold change (FC): 75

## CC(=O)C(CC#CC1(O)CCCCC1)CCCCCCC(=O)O (centres undefined)
Mus musculus [2]
  fold change (FC): 1
Mus musculus [3]
  fold change (FC): 1
[4]
  Stability: Stable

## CCCCCC(O)CCCC(CCCCCCC(=O)O)C(C)O (centres undefined)
Mus musculus [1]
  fold change (FC): 15
Mus musculus [2]
  fold change (FC): 25
Mus musculus [3]
  fold change (FC): 33
Rattus norvegicus
  Activity: 2.5 µgequiv
[4]
  Stability: Stable

## CCCCCCC(O)CCC(CCCCCCC(=O)O)C(C)=O (centres undefined)
Mus musculus [1]
  fold change (FC): 5
Mus musculus [3]
  fold change (FC): 11
Rattus norvegicus
  Activity: 41 µgequiv
[4]
  Stability: Stable

## CCCCCC(C)(O)CCCC(CCCCCCC(=O)O)C(C)=O (centres undefined)
Mus musculus [1]
  fold change (FC): 4
Mus musculus [2]
  fold change (FC): 9
Mus musculus [3]
  fold change (FC): 11
Rattus norvegicus
  Activity: 0.4 µgequiv
[4]
  Stability: Stable

## CCCCC[C@H](O)CCCC(CCCCCCC(=O)O)C(C)=O (some centres undefined)
Mus musculus [1]
  fold change (FC): 19
Mus musculus [2]
  fold change (FC): 25
Mus musculus [3]
  fold change (FC): 29
Rattus norvegicus
  Activity: 3.2 µgequiv
[4]
  Stability: Stable

## CC(=O)C(CCCCCCCCCO)CCCCCCC(=O)O (centres undefined)
Mus musculus [1]
  fold change (FC): 1
Mus musculus [2]
  fold change (FC): 1
Mus musculus [3]
  fold change (FC): 1
Rattus norvegicus
  Activity: > 125 µgequiv
[4]
  Stability: Stable

## CC(=O)C(CCCCCCC(=O)O)CCCC1(O)CCCCC1 (centres undefined)
Mus musculus [1]
  fold change (FC): 1
Mus musculus [2]
  fold change (FC): 3
Mus musculus [3]
  fold change (FC): 4
Rattus norvegicus
  Activity: > 125 µgequiv
[4]
  Stability: Stable

## CC(=O)C(CCCCCCC(=O)O)CCCC(C)O (centres undefined)
Mus musculus [2]
  fold change (FC): 1
Mus musculus [3]
  fold change (FC): 1
Rattus norvegicus
  Activity: > 100 µgequiv
[4]
  Stability: Stable

## CCCCC[C@H](O)C#CCC(CCCCCCC(=O)O)C(C)=O (some centres undefined)
Mus musculus [1]
  fold change (FC): 3
Mus musculus [2]
  fold change (FC): 7
[4]
  Stability: Stable

## CCCCCC(=O)CCCC(CCCCCCC(=O)O)C(C)=O (centres undefined)
Mus musculus [1]
  fold change (FC): 2
Mus musculus [2]
  fold change (FC): 4
Mus musculus [3]
  fold change (FC): 9
Rattus norvegicus
  Activity: 7 µgequiv
[4]
  Stability: Stable

## CCCCCC(O)CCCC(CCCCCCC(=O)O)C(C)=O (mixture of isomers) [listing 2 of 2 here]
Canis familiaris [14]
  Activity: 92 mL/min
Cavia porcellus [10]
  ED50: 6.5 mg/kg
[4]
  Stability: Stable

## CCCCCC(O)/C=C/CC(CCCCCCC(=O)O)C(C)=O (centres undefined)
Mus musculus [1]
  fold change (FC): 2
Mus musculus [2]
  fold change (FC): 8
Mus musculus [3]
  fold change (FC): 14
Rattus norvegicus
  Activity: 3.2 µgequiv
[4]
  Stability: Stable
